Measured values collected from several papers.
Compare with care: the assays were run in different laboratories.
STAT3: Signal transducer and activator of transcription 3 (STAT3, Homo sapiens, UniProt P40763)
CDK2: Cyclin-dependent kinase 2 (CDK2, Homo sapiens, UniProt P24941)
SIRT6: NAD-dependent protein deacylase sirtuin-6 (SIRT6, Homo sapiens, UniProt Q8N6T7)
PKM: Pyruvate kinase PKM (PKM, Homo sapiens, UniProt P14618)
OR5K1: OR5K1 (Homo sapiens, UniProt Q8NHB7)
HTR7: 5-hydroxytryptamine receptor 7 (HTR7, Homo sapiens, UniProt P34969)
HTR6: 5-hydroxytryptamine receptor 6 (HTR6, Homo sapiens, UniProt P50406)

SMILES | target | assay | setting | quantity | result
CN(CC(=O)N(Cc1ccc2ccccc2c1)c1ccc(C(=O)O)c(O)c1)S(=O)(=O)c1c(F)c(F)c(F)c(F)c1F | STAT3 | ligand displacement, FP | – | Ki | 32.5 µM
CC[C@H](NC(=O)[C@H](CS(=O)(=O)CC1CC1)N[C@@H](c1ccc(F)cc1)C(F)(F)F)C(=O)C(=O)NC1CC1 | Cathepsin B (CTSB, Homo sapiens, UniProt P07858) | enzyme activity, inhibitor, fluorescence | with preincubation | Ki | 0.00033 µM
CC1=C(/C=C/C2=CCC[C@@]3(C)[C@H]2CC[C@@H]3[C@@](C)(O)CCCC(C)C)C[C@@H](O)CC1 | Oxysterols receptor LXR-beta (NR1H2, Homo sapiens, UniProt P55055) | coactivator recruitment, agonist, TR-FRET | – | EC50 | 0.01 to 0.1 µM
COc1cccc(OC)c1NS(=O)(=O)c1ccc(N/C=C2\C(=O)Nc3ccc4ncsc4c32)cc1 | CDK2 | binding | – | Kd | 0.179 µM
C[C@H](NC(=O)CNC(=O)[C@@H]1CCCN1C(=O)[C@@H]1CCCN1C(=O)[C@H](C)NC(=O)[C@H](CCC(N)=O)NC(=O)CNC(=O)[C@@H]1CCCN1C(=O)[C@H](Cc1ccc(O)cc1)NC(=O)[C@H](C)NC(=O)CNC(=O)[C@@H]1CCCN1C(=O)[C@@H]1CCCN1C(=O)[C@H](C)NC(=O)[C@H](CCC(N)=O)NC(=O)CNC(=O)[C@@H]1CCCN1C(=O)[C@H](Cc1ccc(OP(=O)(O)O)cc1)NC(=O)[C@H](C)NC(=O)CN)C(=O)O | STAT3 | binding, ITC | pH 7.5 | Kd | ~40 µM
COc1cccc(CONC(=O)c2ccc(C(N)=O)cc2)c1 | SIRT6 | enzyme activity, inhibitor, fluorescence | – | IC50 | 6.49 µM
Cc1ccc(NS(=O)(=O)c2cc3c(cc2Cl)NC(=O)CO3)cc1C | PKM | enzyme activity, activator | – | AC50 | 0.26 µM
O=C(NOCc1ccc(C(F)(F)F)cc1)c1ccc(CO)cc1 | SIRT6 | enzyme activity, inhibitor, fluorescence | – | IC50 | 6.68 µM
CC(=O)N[C@H](C(=O)N[C@@H](CC(N)=O)C(=O)N[C@@H](CCCCN)C(=O)N1CCC[C@H]1C(=O)N[C@@H](CC(C)C)C(=O)N1CCC[C@H]1C(=O)N1CCC[C@H]1C(=O)N[C@@H](CC(C)C)C(=O)N1CCC[C@H]1C(=O)N[C@H](C(=O)N[C@@H](C)C(N)=O)C(C)C)C(C)C | Tyrosine-protein kinase Fyn, SH3 (FYN, Homo sapiens, UniProt P06241) | binding, ITC | pH 7 | Kd | 23.9 µM
C=Cc1cnccn1 | OR5K1 | cAMP, agonist | – | EC50 | > 1500 µM
Cc1cc(NS(=O)(=O)c2ccc3c(c2)CCC(=O)N3)ccc1Cl | PKM | enzyme activity, activator | – | AC50 | 0.56 µM
O=C(Nc1cc(C2CCCCC2)[nH]n1)c1ccc(Br)cc1 | CDK2 | binding | – | Kd | > 100 µM
Nc1nc2c(ncn2[C@@H]2O[C@H](COP(=O)(O)OP(=O)(O)O)[C@@H](OP(=O)(O)OP(=O)(O)O)[C@H]2O)c(=O)[nH]1 | icd (Escherichia coli, UniProt P08200) | binding, ITC | – | Kd | 132 µM
CN1CCN(C2=Nc3ccccc3Oc3ccc(Cl)cc32)CC1 | HTR7 | ligand displacement, radioligand | cell membranes | Ki | 0.258 µM
Cc1ccc(NS(=O)(=O)c2cc3c(cc2N[C@@H](C)CO)CCC(=O)N3)cc1Cl | PKM | enzyme activity, activator | – | AC50 | 6.1 µM
Cc1cnc(C)cn1 | OR5K1 | cAMP, agonist | – | EC50 | > 1500 µM
Cc1cccc(CONC(=O)c2ccc(C(N)=O)cc2)c1 | SIRT6 | enzyme activity, inhibitor, fluorescence | – | IC50 | 3.94 µM
Cc1ccc(NS(=O)(=O)c2cc3c(cc2N2CCC(N(C)C)C2)NC(=O)CC3)cc1C (stereo not shown) | PKM | enzyme activity, activator | – | AC50 | > 20 µM
CC(C)[C@@H](CC[C@@H](C)[C@H]1CC[C@H]2[C@@H]3[C@H](O)C[C@H]4C[C@@H](NCCCNCCCCNCCCN)CC[C@]4(C)[C@H]3CC[C@]12C)OS(=O)(=O)O | Receptor-type tyrosine-protein phosphatase C (PTPRC, Homo sapiens, UniProt P08575) | enzyme activity, inhibitor | – | Ki | 18 µM
Cc1cnc(-c2ccc(-c3ccc(NC(=O)Nc4c(F)cc(F)cc4F)cc3F)c3c2C(=O)NC3)[nH]1 | Vascular endothelial growth factor receptor 3 (FLT4, Homo sapiens, UniProt P35916) | binding, competition with immobilised ligand | – | Kd | 0.016 µM

SMILES | target | assay | setting | quantity | result
O=C1CCc2cc(S(=O)(=O)Nc3ccc4ncccc4c3)ccc2N1 | PKM | enzyme activity, activator | – | AC50 | > 20 µM
CC(=O)N=S(=O)(O)c1ccc(N/C=C2\C(=O)Nc3ccc4ncsc4c32)cc1 | CDK2 | binding, ITC | – | Kd | 0.194 µM
CC(C)c1nc2cc(OCCCCN3CCN(c4cccc5c4OCCO5)CC3)ccc2s1 | HTR6 | cell-free assay, radioligand | – | Ki | 2.3 µM
CCc1nccnc1CC | OR5K1 (Homo sapiens, UniProt Q8NHB7, A2T/T15M/Y193C) | cAMP, agonist | – | EC50 | 499 µM
NC(=O)c1ccc(C(=O)NOCc2ccc(Nc3ccccc3)cc2)cc1 | SIRT6 | enzyme activity, inhibitor, fluorescence | – | IC50 | 2.61 µM
Cc1ccc(NS(=O)(=O)c2cc3c(cc2N[C@H](C)CO)NC(=O)CC3)cc1C | PKM | enzyme activity, activator | – | AC50 | 0.88 µM
N#Cc1ccc(CONC(=O)c2ccc(C(N)=O)cc2)cc1 | SIRT6 | enzyme activity, inhibitor, fluorescence | – | IC50 | 11.7 µM
CN1CCC(=C2c3ccccc3C=Cc3ccccc32)CC1 | HTR7 | ligand displacement, radioligand | cell membranes | Ki | 0.024 µM
Cc1cnc(C)c(C)n1 | OR5K1 (Homo sapiens, UniProt Q8NHB7, F62L) | cAMP, agonist | – | EC50 | 376 µM
COc1cccc(Sc2ccc(CONC(=O)c3ccc(C(N)=O)cc3)cc2C(F)(F)F)c1 | SIRT6 | enzyme activity, inhibitor, fluorescence | – | IC50 | 1.12 µM
CN(CC(=O)N(Cc1cc(C(C)(C)C)cc(C(C)(C)C)c1)c1ccc(C(=O)O)c(O)c1)S(=O)(=O)c1c(F)c(F)c(F)c(F)c1F | STAT3 | ligand displacement, FP | – | Ki | 37.5 µM
Cc1ccc(NS(=O)(=O)c2cc3c(cc2-c2ccccc2)NC(=O)CO3)cc1C | PKM | enzyme activity, activator | – | AC50 | > 20 µM
CC(=O)Nc1ccc(C(=O)NOCc2ccccc2)cc1 | SIRT6 | enzyme activity, inhibitor, fluorescence | – | IC50 | 218 µM
Cc1ccc(NS(=O)(=O)c2cc3c(cc2NC(C)C)NC(=O)CC3)cc1C | PKM | enzyme activity, activator | – | AC50 | 0.57 µM
Cc1nc2cc(OCCCCN3CCN(c4cccc(Cl)c4Cl)CC3)ccc2s1 | HTR6 | cell-free assay, radioligand | – | Ki | 0.72 µM
Cc1nccnc1C | OR5K1 | cAMP, agonist | – | EC50 | > 1500 µM
CCCCN1CCC(COC(=O)c2ccc(N)c(OCF)c2)CC1 | HTR6 | cell-free assay, radioligand | – | Ki | > 10 µM
CC(C)(C)c1ccc(CONC(=O)c2ccc(C(N)=O)cc2)cc1 | SIRT6 | enzyme activity, inhibitor, fluorescence | – | IC50 | 2.79 µM
O=C1c2ccccc2CCN1CCCCN1CCN(c2cccc(Cl)c2Cl)CC1 | HTR6 | ligand displacement, radioligand | – | Ki | 0.544 µM
CN1CCN(C2=Nc3cscc3/C(=C/C#N)c3cscc32)CC1 | HTR7 | ligand displacement, radioligand | cell membranes | Ki | 0.153 µM
